The nature of series [1]: Pharmacokinetic analysis of idarubicin in plasma. Type of series: in vivo, human. The following applies: for Cmax: iv, Maximum idarubicin plasma concentration (cmax), schedule A.
Series [2] concerns patients with relapsed or refractory leukaemia. The experiment in a line: Phase I safety and tolerability: adverse events, DLT, MTD. It counts as in vivo, human. As to conditions: Schedule B: for 3 days, with idarubicin 12 mg/m^2/d IV for 3 days.
The nature of series [3]: Pharmacokinetic analysis of vorinostat and two metabolites. It counts as in vivo, human. As to conditions: for Tmax / Cmax: human, serum. In outline: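 Relapsed/refractory leukaemia patients self-dosed oral HDAC inhibitor TID for 14 days (arm A) or 3 days (arm B), 3+3 escalation from 100 mg, with anthracycline 12 mg/m2 IV over 30 min on days 1–3. Blood clotted 20–30 min at 4°C, spun 2,000 × g 15 min at 4°C, serum stored at -70°C. […] Dosing times unrecorded, so only Cmax and Tmax were derived.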

In series [4] the test system is histone-H3 acetylation in PBMCs. The experiment in a line: Histone-H3 acetylation in PBMCs. Type of series: in vivo, human.
Another series concerns TOP2A mRNA. In words: Real-time PCR of TOP2A mRNA expression in PBMCs. It counts as in vivo, human. A general note: Quantitative PCR measures a nucleic acid by following its amplification.
Series [5] has as its system patients with refractory cutaneous T cell lymphoma (CTCL). The following applies: et al 2007, cited from earlier work.

In the case of `CC(=O)[C@]1(O)Cc2c(O)c3c(c(O)c2[C@@H](O[C@H]2C[C@H](N)[C@H](O)[C@H](C)O2)C1)C(=O)c1ccccc1C3=O` [idarubicin], the half-life (in general, the time in which the quantity being followed falls by half) in series [1] (human, plasma, intravenous) was around 11 h. Also, the Cmax (as a rule, the highest concentration seen after dosing) was 66.1 ng/mL in series [1] (human, plasma, mean, idarubicin 30-min intravenous infusion) and 19.5 to 139 ng/mL in series [1] (human, plasma, range, idarubicin 30-min intravenous infusion). Moreover, the “Idarubicin peak plasma concentration, mean” value in series [1] (schedule B, idarubicin 30-min intravenous infusion) came to 55.4 ng/mL.
Turning to `O=C(CCCCCCC(=O)Nc1ccccc1)NO` [vorinostat], the “Maximum tolerated dose (MTD) of vorinostat” value in series [2] is on record as 400 mg TID. The Plasma concentrations achieved in series [3] (TID dosing for 3 days, dose levels of 400 mg and 500 mg) was above 2000 nM. The Tmax (usually the time at which the peak concentration occurs) in series [3] (oral) was 1 to 3 h; in series [3] (po, 100 mg) it was 2.5 h; in series [3] (po, 300 mg), 2.5 h; in series [3] (po, 400 mg) it was 2.25 h. For the same compound, the Cmax is 800 nM in series [3] (oral, Median Cmax for vorinostat, non-responders); 688 nM in series [3] (po, 100 mg, Vorinostat Mean Cmax, vorinostat 100 mg TID for 3 days oral, with idarubicin, N=3); 331 nM in series [3] (po, 100 mg, Vorinostat Median Cmax (Range), vorinostat 100 mg TID for 3 days oral, with idarubicin, N=3); 522 nM in series [3] (po, 200 mg, Vorinostat Mean Cmax, vorinostat 200 mg TID for 3 days oral, with idarubicin, N=3); 443 nM in series [3] (po, 200 mg, Vorinostat Median Cmax (Range), vorinostat 200 mg TID for 3 days oral, with idarubicin, N=3). The “Vorinostat Median Tmax” value is reported as 2 h in series [3] (vorinostat 100 mg TID for 3 days oral, with idarubicin, N=3); 1 h in series [3] (vorinostat 200 mg TID for 3 days oral, with idarubicin, N=3); 3 h in series [3] (vorinostat 500 mg TID for 3 days oral, with idarubicin, N=5). For the same compound, the “Patients with detectable histone acetylation at day 21” value in series [4] (3-day schedule of vorinostat) was found to be 50%. Further, the “Patient samples with increased histone-H3 acetylation” value in series [4] (15 of 33 available patient samples, both schedules) is on record as 46%. Besides, the “Patients with increased histone-H3 acetylation” value in series [4] (schedule A) is recorded as 5/11; in series [4] (schedule B) it was 10/22. For the same compound, the “Change of TOP2A mRNA levels relative to pretreatment” value in the series with TOP2A mRNA (schedule A, day 1 to day 21, p=0.016, Wilcoxon signed rank test) is “downregulation”; with TOP2A mRNA (schedule B, by day 3 of therapy, p=0.168, Wilcoxon, returned to baseline later) it was “trend towards downregulation”. In series [5] (Phase II, 3 different schedules, refractory CTCL, ref Duvic), the Response rate was 24%. Besides, the Objective response rate in series [5] (second Phase II trial, progressive or refractory CTCL, ref Olsen) is recorded as 30%.
